Results reported in ChEMBL document CHEMBL4052826, “Design and Synthesis of Novel Reactive Oxygen Species Inducers for the Treatment of Pancreatic Ductal Adenocarcinoma” (J Med Chem, 2018).
Calls of active or inactive are those of the source. No cut-off for these calls is given here.

Experiments:
[1] = Selectivity index, ratio of IC50 for HPDEC to IC50 for human MIAPaCa2 cells
Procedure, shortened: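 The measurement is MTT cytotoxicity (72 h) in HPV16-E6E7-immortalized HPDE cells and in MIA PaCa-2 cells, both grown in RPMI1640 with 10% FBS. Cells were seeded at 3000–8000/well and attached overnight, then treated with serial dilutions (30 nM–10 μM for most lines). MTT (300 μg/mL final) was added for 3 h at 37°C, formazan was dissolved in DMSO and A570 was read. IC50s are mean ± SD of three experiments; the index is their ratio.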

[2] = system: MIA PaCa-2; assay: Antitumor activity against human MIAPaCa2 cells xenografted in NOD/SCID mouse assessed as tumor volume at 5 mg/kg, ip administered 5 times a week co-administered with gemcitabine at 15 mg/kg administered once a week for 48 days (reference value: 1503 +/- 189 mm'3); type: functional
Procedure, shortened: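 MIA PaCa-2 subcutaneous xenografts in NOD/SCID mice, randomized at 75 mm3. Test agent was given at 5 mg/kg five times a week. Gemcitabine was given at 15 mg/kg either once weekly for 48 days or twice weekly for 15 days. Groups were n=3–4. Tumor volume was measured by caliper, given as mean ± SEM, and compared by unpaired t test.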

[3] = system: BXPC-3; assay: Induction of unfolded protein response in human BxPC3 cells assessed as upregulation of GRP78 expression at 2 uM by Western blot analysis; type: functional, cell-based; conditions: TDE = time-dependent effect
Procedure, shortened: (§1)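 Immunoblotting. Cells (4×10^5) in 60 mm dishes were treated, lysed 30 min at 4°C and quantified by BCA. 40 μg protein was run on SDS-PAGE and transferred to PVDF. Primary antibodies (1:1000) incubated overnight at 4°C, then Dylight 800 secondary, with fluorescent scanning. Bands were normalized to GAPDH or actin loading controls. Mean ± SD, three independent experiments, Student's t-test.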

[4] = Induction of compound colloidal behavior
[5] = system: BXPC-3; assay: Induction of unfolded protein response in human BxPC3 cells assessed as upregulation of CHOP expression at 2 uM by Western blot analysis; type: functional, cell-based; conditions: TDE = time-dependent effect; procedure, shortened: as §1
[6] = system: Mus musculus; assay: Toxicity in NOD/SCID mouse xenografted with human MIAPaCa2 cells assessed as lethargy at 5 mg/kg, ip administered 5 times a week until day 44; type: organism-based; conditions: in vivo
Procedure, shortened: (§2)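 Subcutaneous flank MIA PaCa-2 xenografts (2.0×10^6 cells) in 6-week NOD/SCID mice, randomized at 65 mm3 (n=5/group: vehicle or drug). Dosed ip in 5% DMSO/60% propylene glycol/35% saline, five days on/two off, to day 44. Body weight tracked and mice watched for weakness, weight loss or lethargy; mean ± SEM.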

[7] = system: Mus musculus; assay: Toxicity in NOD/SCID mouse xenografted with human MIAPaCa2 cells assessed as microscopic changes in pancreas at 5 mg/kg, ip administered 5 times a week until day 44 by hematoxylin and eosin staining-based inverted microscopic method; type: organism-based; conditions: in vivo
Procedure, shortened: (§3)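 Necropsy after the 44-day ip course in MIA PaCa-2 xenograft-bearing NOD/SCID mice: heart, kidney, liver, lung, spleen and pancreas fixed in 10% neutral buffered formalin, paraffin-embedded, sectioned and stained with hematoxylin and eosin. Sections examined by inverted microscope at 20X, compared with vehicle-treated animals.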

[8] = system: PANC-1; assay: Cytotoxicity against human PANC1 cells assessed as decrease in cell proliferation after 72 hrs by MTT assay; type: functional, cell-based; conditions: PANC-1, 72 h
Procedure, shortened: (§4)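 MTT assay. Cells (3000–8000/well) attached overnight in RPMI1640 with 10% FBS; the GR line was kept with 200 nM gemcitabine. Serial dilutions (30 nM–10 μM for most lines) were applied for 72 h. MTT was added at a final 300 μg/mL for 3 h at 37°C, formazan was dissolved in DMSO and A570 read. Inhibition = (1 − OD treated/OD control) × 100. IC50 given as mean ± SD, three independent experiments.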

[9] = system: MIA PaCa-2; assay: Induction of unfolded protein response in human MIAPaCa2 cells assessed as upregulation of GRP78 expression at 2 uM by Western blot analysis; type: functional, cell-based; conditions: TDE = time-dependent effect; procedure, shortened: as §1
[10] = system: Mus musculus; assay: Toxicity in NOD/SCID mouse xenografted with human MIAPaCa2 cells assessed as body weight loss at 5 mg/kg, ip administered 5 times a week until day 44; type: organism-based; conditions: in vivo; procedure, shortened: as §2
[11] = system: MIA PaCa-2; assay: Induction of apoptosis signaling in human MIAPaCa2 cells at 5 times IC50 after 4 hrs by IPA analysis; type: functional, cell-based
[12] = system: MIA PaCa-2; assay: Cytotoxicity against gemcitabine-resistant human MIAPaCa2 cells assessed as decrease in cell proliferation after 72 hrs by MTT assay; type: functional, cell-based; procedure, shortened: as §4
[13] = system: Mus musculus; assay: Induction of reactive oxygen species generation in tumor of NOD/SCID mouse xenografted with MIAPaCa2 cells assessed as upregulation of HO-1 expression at 5 mg/kg, ip administered 5 times a week until day 44 by Western blot method; type: functional, organism-based
[14] = system: Mus musculus; assay: Toxicity in NOD/SCID mouse xenografted with human MIAPaCa2 cells assessed as body weight loss at 5 mg/kg, ip administered 5 times a week until day 44 followed by dose escalation up to 20 mg/kg until day 67; type: organism-based; conditions: in vivo
Procedure, shortened: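 After a 44-day course (ip, five days on/two off, in 5% DMSO/60% propylene glycol/35% saline), two mice per group stayed on study and dose was gradually raised from 5 to 20 mg/kg until day 67 in MIA PaCa-2 flank xenografts in NOD/SCID mice. Body weight monitored; mean ± SEM.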

[15] = system: MIA PaCa-2; assay: Induction of reactive oxygen species generation in human MIAPaCa2 cells assessed as upregulation of NQO1 expression at 2 uM after 4 to 24 hrs by Western blot analysis; type: functional, cell-based; procedure, shortened: as §1
[16] = system: MIA PaCa-2; assay: Induction of reactive oxygen species generation in human MIAPaCa2 cells at 1.1 to 10 uM after 24 hrs in presence of NAC by H2DCFDA reactivity assay; type: functional, cell-based
Procedure, shortened: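 H2DCFDA assay. Trypsinized MIA PaCa-2 cells in suspension were loaded with 20 μM H2DCFDA for 30 min at 37°C, washed and plated at 20,000/well. After 30 min they were treated with compound at 10, 3.3 or 1.1 μM. Fluorescence was read at 493/523 nm over time. DMSO basal and unstained controls were included. NAC pretreatment, where used, was 5 mM for 30 min. Duplicates, three independent experiments.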

[17] = system: MIA PaCa-2; assay: Downregulation of COX-3 expression in human MIAPaCa2 cells at 2 uM after 4 to 24 hrs by Western blot method; type: functional, cell-based; procedure, shortened: as §1
[18] = system: Mus musculus; assay: Toxicity in NOD/SCID mouse xenografted with human MIAPaCa2 cells assessed as microscopic changes in spleen at 5 mg/kg, ip administered 5 times a week until day 44 by hematoxylin and eosin staining-based inverted microscopic method; type: organism-based; conditions: in vivo; procedure, shortened: as §3
[19] = system: Mus musculus; assay: Induction of unfolded protein response in tumor of NOD/SCID mouse xenografted with MIAPaCa2 cells assessed as upregulation of CHOP expression at 5 mg/kg, ip administered 5 times a week until day 44 by Western blot method; type: functional, organism-based
Procedure, shortened: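 Dosed ip in 5% DMSO/60% propylene glycol/35% saline, five days on/two off, until day 44, versus vehicle. Tumor lysates immunoblotted with primary antibodies, Dylight 800 secondary, fluorescent scan.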

[20] = system: MIA PaCa-2; assay: Induction of unfolded protein response in human MIAPaCa2 cells assessed as upregulation of CHOP expression at 2 uM by Western blot analysis; type: functional, cell-based; conditions: TDE = time-dependent effect; procedure, shortened: as §1

With O=C1C(Nc2ccc(-c3ccccc3)cc2)=CC(=O)c2ncncc21 the “Ratio IC50” value [1] was 3, the Activity [2] was 163 mm3 and the Activity [3] was “Tde”. The Activity [4] was “Active”, the Activity [5] was “Tde” and the Activity [6] was “Non-Toxic”. The Activity [7] was “Non-Toxic”, the IC50 [8] was 400 nM and the Activity [9] was “Tde”. The Activity [10] was “Non-Toxic”, the Activity [11] was “Active” and the Activity [12] was “Dose-dependent effect”. The IC50 ([12]; MIA PaCa-2, 72 h) was 1000 nM, the Activity [13] was “Active” and the Activity [14] was “Non-Toxic”. For the same compound, the Activity [15] was “inactive”, the Activity [16] was “inactive” and the Activity [17] was “Active”. For the same compound, the Activity [18] was “Non-Toxic”, the Activity [19] was “Active” and the Activity [20] was “Tde”.
